Assay results published in ChEMBL document CHEMBL3232782, “1,2,3,4,8,9,10,11-octahydrobenzo[j]phenanthridine-7,12-diones as new leads against Mycobacterium tuberculosis” (J Med Chem, 2014).
In brackets after ≈: the same amount, converted by molar mass. Activity calls are given as the source filed them. The rule behind the calls is not given here.

What was measured:
[1] = test system: Mycobacterium tuberculosis; experiment: Antimycobacterial activity against Mycobacterium tuberculosis H37Rv expressing luciferase assessed as growth inhibition after 6 days by luminometry; type: functional; settings: 144 h
Method in brief: (§1)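 Strains carried pSMT1 luxAB reporter plasmid. DMSO stocks 10 mM, serially diluted in 7H9 + 10% FCS, triplicate wells. Filtered bacterial suspension at 50 000 RLU/mL. Luminescence read after 6 days using 1% n-decanal substrate. […] Growth temperatures: M.tb 37 °C; M. avium and M. bovis 39 °C.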

[2] = Cytotoxicity against mouse J774A1 cells assessed as cell viability after 24 hrs by Trypan blue exclusion assay; type: cell-based; settings: J774.A1, 24 h
[3] = Selectivity index, ratio of IC50 for mouse J774A1 cells to MIC for Mycobacterium tuberculosis H37Rv expressing luciferase; type: toxicity, cell-based, J774.A1; settings: read-out: Selectivity Index
Method in brief: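 SI = IC50/MIC. IC50 came from a neutral red uptake assay on J774 A.1 cells after 24 h exposure in DMEM + 10% FCS, with OD 530 nm. […] Both were from triplicate cultures.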

[4] = test system: Mycobacterium tuberculosis; experiment: Antimycobacterial activity against Mycobacterium tuberculosis Beijing 17919 expressing luciferase assessed as growth inhibition after 6 days by luminometry; type: functional; settings: Beijing 17919, 144 h; method in brief: as §1
[5] = test system: Mycobacterium avium subsp. paratuberculosis; experiment: Antimycobacterial activity against Mycobacterium avium subsp. paratuberculosis ATCC 19698 expressing luciferase assessed as growth inhibition after 6 days by luminometry; type: functional; settings: ATCC 19698, 144 h; method in brief: as §1
[6] = Antimycobacterial activity against Mycobacterium avium subsp. avium ATCC 15769 expressing luciferase assessed as growth inhibition after 6 days by luminometry; type: functional; settings: ATCC 15769, 144 h; method in brief: as §1
[7] = test system: Mycobacterium tuberculosis; experiment: Antimycobacterial activity against Mycobacterium tuberculosis H37Rv expressing luciferase assessed as growth inhibition at 100 uM preincubated with liver S9 fraction for 15 mins followed by incubation with parasite and measured after 6 days by luminometry; type: functional, organism-based
Method in brief: (§2)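 Compounds (100 μM) were preincubated with NADPH/G-6-P-conditioned liver S9 at 37 °C, 5% CO2 for 15 or 30 min. They were then serially diluted and tested against luminescent H37Rv in 7H9 + 10% FCS. Luminescence was read after 6 days with n-decanal.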

[8] = test system: Mycobacterium tuberculosis; experiment: Antimycobacterial activity against Mycobacterium tuberculosis H37Rv expressing luciferase assessed as growth inhibition preincubated with liver S9 fraction for 30 mins followed by incubation with parasite and measured after 6 days by luminometry; type: functional; method in brief: as §2
[9] = Selectivity ratio of IC90 for Mycobacterium ulcerans 1615 to IC90 for Mycobacterium tuberculosis; type: functional
[10] = test system: Mycobacterium tuberculosis; experiment: Antimycobacterial activity against Mycobacterium tuberculosis H37Rv expressing luciferase infected in mouse J774A1 cells assessed as inhibition of replication at 0.03 to 0.05 uM measured after 1 to 4 days by luminescence assay; type: functional, organism-based; settings: J774.A1
Method in brief: (§3)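 J774 A.1 cells (40 000/well) were infected with H37Rv lux at MOI 0.1 in DMEM with penicillin/fungizone and no gentamicin. Serial compound dilutions were added, with treatment starting 24 h post infection. Extracellular bacteria were removed by washes and 1 h 1% gentamicin. Cells were lysed with 1% Triton X-100 and luminescence read with n-decanal. Reduction in RLU versus untreated; INH 0.1 μM control.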

[11] = test system: Mycobacterium tuberculosis; experiment: Antimycobacterial activity against Mycobacterium tuberculosis H37Rv expressing luciferase infected in mouse J774A1 cells assessed as inhibition of replication at 0.25 uM measured after 1 to 4 days by luminescence assay; type: functional; settings: J774.A1; method in brief: as §3
[12] = test system: Mycobacterium tuberculosis; experiment: Antimycobacterial activity against Mycobacterium tuberculosis H37Rv expressing luciferase infected in mouse J774A1 cells assessed as inhibition of replication at 0.50 uM measured after 1 to 4 days by luminescence assay; type: functional; settings: J774.A1; method in brief: as §3
[13] = test system: Mycobacterium tuberculosis; experiment: Antimycobacterial activity against Mycobacterium tuberculosis H37Rv expressing luciferase infected in mouse J774A1 cells assessed as inhibition of replication measured after 1 to 4 days by luminescence assay; type: functional, J774.A1; method in brief: as §3
[14] = Genotoxicity in mouse J774A1 cells assessed as DNA strand breaks at 0.25 to 50 uM after 24 hrs by Comet assay; type: toxicity, cell-based; settings: j774.a1, 24 h
Method in brief: (§4)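 J774 A.1 cells (100 000/well) were exposed to compound serial dilutions in DMEM + 10% FCS for 24 h at 37 °C, 5% CO2. Alkaline comet assay: cells embedded in low-melt agarose, lysed, electrophoresed 20 min at 300 mA, neutralized and stained with gel red. The % tail DNA of 200 nuclei was scored by fluorescence microscopy. Mann–Whitney U test.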

[15] = Selectivity index, ratio of IC50 for mouse J774A1 cells to MIC for Mycobacterium tuberculosis H37Rv expressing luciferase infected in mouse J774A1 cells; type: toxicity, cell-based, J774.A1; settings: read-out: Selectivity Index
Method in brief: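 SI = neutral red IC50 in J774 A.1 cells (24 h) divided by the intracellular MIC. The intracellular MIC came from luminescent H37Rv in infected J774 A.1 macrophages after 3 days of treatment starting 24 h post infection, with lysate luminescence measured using n-decanal.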

[16] = Genotoxicity in mouse J774A1 cells assessed as DNA strand breaks at 0.25 to 5 uM after 24 hrs by Comet assay; type: toxicity, cell-based; settings: j774.a1, 24 h; method in brief: as §4

Row | SMILES | MIC99 [1] [µM] | IC50 [2] [µM] | selectivity ratio [3] | further results
1 | NNC(=O)c1ccncc1 [ISONIAZID] | 0.13 (≈ 0.0178 µg/mL) | > 100 | > 769 | MIC [4]: 0.09 µM (≈ 0.0123 µg/mL); MIC [5]: 0.99 µM (≈ 0.136 µg/mL); MIC [6]: 0.76 µM (≈ 0.104 µg/mL)
2 | CC1CCc2c(ncc3c2C(=O)c2ccccc2C3=O)C1 (stereo not given) | 5.3 (≈ 1.47 µg/mL) | 8.13 | 1.53 | 
3 | CC(C)(C)C1CCc2ncc3c(c2C1)C(=O)C1=C(C3=O)C2CCC1CC2 (stereo not given) | 8.56 (≈ 2.99 µg/mL) | 22.9 | 2.68 | 
4 | CC(C)(C)OC(=O)N1CCc2ncc3c(c2C1)C(=O)C1=C(C3=O)C2CCC1C2 (stereo not given) | 12.9 (≈ 4.9 µg/mL) | 7.33 | 0.57 | 
5 | CC1CCCc2c1ncc1c2C(=O)c2ccccc2C1=O (stereo not given) | 14.4 (≈ 4 µg/mL) | 14.9 | 1.03 | 
6 | CC(C)(C)C1CCc2ncc3c(c2C1)C(=O)C1=C(C3=O)C2CCC1O2 (stereo not given) | 7.21 (≈ 2.43 µg/mL) | 53.2 | 7.38 | 
7 | CC(C)(C)C1CCc2ncc3c(c2C1)C(=O)C1=C(C3=O)C2CCC1C2 (stereo not given) | 0.59 (≈ 0.198 µg/mL) | 51.4 | 87 | growth inhibition (GI) [7]: Active; MIC [8]: 1.05 µM (≈ 0.352 µg/mL); MIC [4]: 0.33 µM (≈ 0.111 µg/mL); MIC [5]: 0.69 µM (≈ 0.231 µg/mL); MIC [6]: 0.8 µM (≈ 0.268 µg/mL); Selectivity ratio [9]: 6; growth inhibition (GI) [10]: inactive; inhibition at 0.25 µM [11]: 43.8%; inhibition at 0.5 µM [12]: 52.6%; MIC [13]: 2.48 µM (≈ 0.832 µg/mL); Activity [14]: Non-toxic; selectivity ratio [15]: 20.7
8 | Cc1nc2c(c3c1C(=O)c1ccccc1C3=O)CCCC2 | 17.8 (≈ 4.93 µg/mL) | 10.9 | 0.61 | 
9 | CCOC(=O)C1CCc2ncc3c(c2C1)C(=O)C1=C(C3=O)C2CCC1CC2 (stereo not given) | 0.26 (≈ 0.095 µg/mL) | 49.8 | 191 | growth inhibition (GI) [7]: Active; MIC [8]: 0.65 µM (≈ 0.238 µg/mL); MIC [4]: 0.16 µM (≈ 0.0585 µg/mL); MIC [5]: 0.21 µM (≈ 0.0767 µg/mL); MIC [6]: 0.37 µM (≈ 0.135 µg/mL); Selectivity ratio [9]: 10; growth inhibition (GI) [10]: inactive; inhibition at 0.25 µM [11]: 55.8%; inhibition at 0.5 µM [12]: 94.3%; MIC [13]: 2.41 µM (≈ 0.881 µg/mL); Activity [14]: Non-toxic; selectivity ratio [15]: 79.3
10 | Cc1ccc2c3c(cnc2c1)C(=O)c1ccccc1C3=O |  | 3.21 | 15 | MIC [1]: 0.64 µM (≈ 0.175 µg/mL)
11 | Cc1nc2c(c3c1C(=O)c1ccccc1C3=O)CCC(C)C2 (stereo not given) | 9.85 (≈ 2.87 µg/mL) | 25.7 | 2.61 | 
12 | Cc1nc2c(c3c1C(=O)c1ccccc1C3=O)CCCC2C (stereo not given) | 17.7 (≈ 5.15 µg/mL) | 30.8 | 1.74 | 
13 | CC(C)(C)C1CCc2ncc3c(c2C1)C(=O)c1ccccc1C3=O (stereo not given) | 9.64 (≈ 3.08 µg/mL) | 11.5 | 1.19 | 
14 | O=C1c2ccccc2C(=O)c2c1cnc1c2CCCC1 | 9.88 (≈ 2.6 µg/mL) | 7.34 | 0.74 | 
15 | CO[C@H]1/C=C/O[C@@]2(C)Oc3c(C)c(O)c4c(O)c(c(/C=N/N5CCN(C)CC5)c(O)c4c3C2=O)NC(=O)/C(C)=C\C=C\[C@H](C)[C@H](O)[C@@H](C)[C@@H](O)[C@@H](C)[C@H](OC(C)=O)[C@@H]1C [RIFAMPIN] | 0.19 (≈ 0.156 µg/mL) | > 100 | > 526 | 
16 | CCOC(=O)C1CCc2ncc3c(c2C1)C(=O)C1=C(C3=O)C2CCC1C2 (stereo not given) | 0.22 (≈ 0.0773 µg/mL) | 8.49 | 38.6 | growth inhibition (GI) [7]: Active; MIC [8]: 0.66 µM (≈ 0.232 µg/mL); MIC [4]: 0.14 µM (≈ 0.0492 µg/mL); MIC [5]: 0.44 µM (≈ 0.155 µg/mL); MIC [6]: 1.22 µM (≈ 0.429 µg/mL); Selectivity ratio [9]: 50; growth inhibition (GI) [10]: inactive; inhibition at 0.25 µM [11]: 63.9%; inhibition at 0.5 µM [12]: 86.7%; MIC [13]: 2.38 µM (≈ 0.836 µg/mL); Activity [16]: Non-toxic; selectivity ratio [15]: 10.8
17 | CC1CCc2ncc3c(c2C1)C(=O)c1ccccc1C3=O (stereo not given) | 9.61 (≈ 2.67 µg/mL) | 1.31 | 0.14 | 
